The results in this text go back to ChEMBL document CHEMBL1134473, “Synthesis and biological evaluation of pyrrolinic isosteres of rilmenidine. Discovery of cis-/trans-dicyclopropylmethyl-(4,5-dimethyl-4,5-dihydro-3H-pyrrol-2-yl)-amine (LNP 509), an I1 imidazoline receptor selective ligand with hypotensive activity” (J Med Chem, 2001).

SMILES strings stand for the structures.

The nature of the experiment: Displacement of [3H]RX-821002 from alpha-2 adrenergic receptor of calf frontal cortex membranes. The class given is tissue-based, Bos taurus. In a few lines: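 Calf frontal cortex membranes (0.5 mg protein/mL) incubated 60 min at 25 °C with 0.8 nM [3H]RX821002 plus 0.3 µM 5HT to mask 5HT1A sites, in 50 mM sodium phosphate pH 7.4, drug 10^-9 to 10^-4 M. Nonspecific binding with 10 µM phentolamine. Bound ligand separated by GF/C filtration and counted. Three experiments in triplicate; Ki by Cheng-Prusoff.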
Consider `CC1CC(NC(C2CC2)C2CC2)=NC1C` (mixture of isomers), for which the Log Ki is over -5.

Consider `C1COC(NC(C2CC2)C2CC2)=N1` [RILMENIDINE], for which the “Log Ki” value is listed as -7.25.

As to `CC1CCC(NC(C2CC2)C2CC2)=N1` (stereo not drawn), the Log Ki is over -5.

For `CCC1CCC(NC(C2CC2)C2CC2)=N1` (stereo not drawn), the Log Ki was over -5.

The compound `CC1CN=C(NC(C2CC2)C2CC2)C1` (stereo not drawn) displayed a Log Ki of over -5.

In turn, `C1CCC2N=C(NC(C3CC3)C3CC3)CC2C1` (stereo not drawn) had a Log Ki of over -5.

Compound `CC1CCN=C1NC(C1CC1)C1CC1` (stereo not drawn) came in with a Log Ki of over -5.

For the compound `C1CN=C(NC(C2CC2)C2CC2)C1`, the Log Ki was over -5.
